Laboratory results as given in ChEMBL document CHEMBL1134847, “Development of orally active nonpeptidic inhibitors of human neutrophil elastase” (J Med Chem, 2001).
Converted amounts (≈) assume the structure as drawn.

Legend:
[1] = tested on: Cricetinae gen. sp.; experiment: Inhibition of HNE-induced lung hemorrhage in hamsters after oral administration of 30 mg/kg followed by intratracheal instillation of HNE (10 U/lung); assay type: functional
In short: (§1)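 Hamsters (n = 6-10) were dosed orally 1 h before intratracheal instillation of HNE (10 U/lung). The read-out was inhibition of the HNE-induced lung hemorrhage.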

[2] = biological target: T1, Neutrophil elastase (Homo sapiens, UniProt P08246); experiment: Binding constant derived from inhibition of elastase catalyzed hydrolysis of synthetic substrate
T1 sequence (P08246 whole entry): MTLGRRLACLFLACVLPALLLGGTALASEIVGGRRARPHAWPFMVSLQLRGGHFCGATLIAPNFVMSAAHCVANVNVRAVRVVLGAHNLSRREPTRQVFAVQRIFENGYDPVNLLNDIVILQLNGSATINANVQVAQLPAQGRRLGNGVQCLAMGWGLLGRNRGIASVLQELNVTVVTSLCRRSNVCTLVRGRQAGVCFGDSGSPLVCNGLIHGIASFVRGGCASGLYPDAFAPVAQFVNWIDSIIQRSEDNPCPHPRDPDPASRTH

[3] = tested on: Cricetinae gen. sp.; experiment: Inhibition of HNE-induced lung hemorrhage in hamsters after oral administration followed by intratracheal instillation of HNE (10 U/lung); assay type: functional; in short: as §1
[4] = Solubility was determined at a pH of […] using 1/14 M phosphate buffer; assay type: physicochemical; details: pH 7.4
[5] = Solubility was determined at a pH of 5.5 using physiological saline; assay type: physicochemical; details: pH 5.5
In short: (§2)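 Solubility was measured in μg/mL in four vehicles: JP13th first fluid (pH ca. 1.2), 1/14 M phosphate citrate buffer (pH ca. 4.0), physiological saline (pH ca. 5.5) and 1/14 M phosphate buffer (pH ca. 7.4).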

[6] = Solubility was determined at a pH of 1.2 using first fluid (JP13th); assay type: physicochemical; details: pH 1.2; in short: as §2
[7] = Solubility was determined at a pH of 4.0 using 1/14 M phosphate citrate buffer; assay type: physicochemical; details: pH 4; in short: as §2

Ki [2] | SMILES | inhibition in vivo at 30 mg/kg [1] | also measured
– | CC(C)[C@H](NC(=O)[C@@H]1CCCN1C(=O)[C@@H](NS(C)(=O)=O)C(C)C)C(=O)c1nnc(C(C)(C)C)o1 | 17% | –
0.114 µM | CC(C)OC(=O)N1c2ccccc2C[C@H]1C(=O)N[C@H](C(=O)c1nnc(C(C)(C)C)o1)C(C)C | – | –
0.725 µM | CC(C)OC(=O)N1Cc2ccccc2C[C@H]1C(=O)N[C@H](C(=O)c1nnc(C(C)(C)C)o1)C(C)C | 0% | –
– | CC(C)[C@H](NC(=O)Cn1c(-c2ccccc2)ncc(N)c1=O)C(=O)c1nnc(C2(C)CC2)o1 | – | ED50 [1]: 11 mg/kg
0.0212 µM | COc1ccc(-c2nnc(C(=O)[C@@H](NC(=O)Cn3c(-c4ccc(F)cc4)ncc(N)c3=O)C(C)C)o2)cc1 | 13% | –
– | CC(C)[C@H](NC(=O)Cn1c(-c2ccc(F)cc2)ncc(N)c1=O)C(=O)c1nnc(C(C)(C)c2ccccc2)o1 | – | ED50 [3]: 10 mg/kg
– | CC(C)[C@H](NC(=O)CN1C(=O)N[C@H](Cc2c[nH]c3ccccc23)C1=O)C(=O)c1nnc(C(C)(C)C)o1 | 22% | –
– | CC(C)[C@H](NC(=O)Cn1c(-c2ccccc2)ncc(N)c1=O)C(=O)c1nnc(C(C)(C)C)o1 | – | solubility [4]: 0.31 mg/mL (≈ 685 µM); solubility [5]: 1.01 mg/mL (≈ 2230 µM); solubility [6]: > 2 mg/mL
– | Cc1nnc(C(=O)[C@@H](NC(=O)Cn2c(-c3ccc(F)cc3)ncc(N)c2=O)C(C)C)o1 | 47% | –
– | CC(C)[C@H](NC(=O)Cn1c(-c2ccccc2)ncc(N)c1=O)C(=O)c1nnc(C(C)(C)c2ccccc2)o1 | – | solubility [7]: 0.026 mg/mL (≈ 50.5 µM); ED50 [3]: 25 mg/kg; solubility [4]: 0.02 mg/mL (≈ 38.9 µM); solubility [6]: 0.499 mg/mL (≈ 970 µM)
– | CC(C)C[C@@H]1NC(=O)N(CC(=O)N[C@H](C(=O)c2nnc(C(C)(C)C)o2)C(C)C)C1=O | 0% | –
0.0797 µM | CC(C)[C@H](NC(=O)[C@@H]1Cc2ccccc2N1C(=O)c1c[nH]cn1)C(=O)c1nnc(C(C)(C)C)o1 | 81% | –
0.309 µM | CC(C)[C@H](NC(=O)C1Cc2ccccc2CN1C(=O)c1c[nH]cn1)C(=O)c1nnc(C(C)(C)C)o1 (some centres not stated) | 29% | –
0.00166 µM | CC(C)[C@H](NC(=O)[C@@H]1Cc2ccccc2CN1C(=O)[C@@H](NC(=O)c1cccnc1)C(C)C)C(=O)c1nnc(C(C)(C)C)o1 | – | ED50 [3]: 14.2 mg/kg
– | CC(C)[C@H](NC(=O)Cn1c(-c2ccc(F)cc2)nccc1=O)C(=O)c1nnc(C(C)(C)c2ccccc2)o1 | 61% | –

SMILES | Ki [2] | inhibition in vivo at 30 mg/kg [1] | also measured
CC(C)[C@H](NC(=O)CN1C(=O)CN=C(c2ccc(Cl)cc2)c2ccccc21)C(=O)c1nnc(C(C)(C)C)o1 | 0.0578 µM | 22% | –
